Reference: ChEMBL document CHEMBL1155748, “New jatrophane diterpenoid esters from Euphorbia turczaninowii” (J Nat Prod, 2001)
≈ marks a conversion by molar mass, not a printed value.

Experiments:
[1] = species: Mus musculus; assay: Toxicity in mouse assessed as irritant dose causing ear redness after 24 hours by inflammation assay; type: organism-based; settings: in vivo
How it was run: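 Compound applied to the mouse ear as an acetone (Me2CO) solution. Ear redness was scored 4 and 24 h after application. […] TPA served as the reference irritant.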

[2] = tested on: B16; assay: Cytotoxicity against mouse B16 cells by MTT assay; type: functional, cell-based
[3] = species: Mus musculus; assay: Toxicity in mouse assessed as irritant dose causing ear redness after 4 hours by inflammation assay; type: organism-based; settings: in vivo
How it was run: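 Test solution in Me2CO applied to the mouse ear; ear redness scored 4 and 24 h after application. […] TPA (12-O-tetradecanoylphorbol 13-acetate) run as reference irritant.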

Row | Compound | ID50 [1] | IC50 [2] | ID50 [3]
1 | C=C1[C@H](OC(C)=O)[C@H]2[C@@H](OC(C)=O)[C@@H](C)C[C@]2(OC(C)=O)C(=O)[C@@H](C)/C=C/C(C)(C)C(=O)[C@H](OC(C)=O)[C@H]1OC(=O)c1ccccc1 | > 100 µg |  | 
2 | C=C1[C@H](OC(C)=O)[C@@H](OC(C)=O)[C@@H](OC(C)=O)C(C)(C)/C=C/[C@H](C)C(=O)[C@@]2(OC(C)=O)C[C@@](C)(OC(=O)c3ccccc3)[C@H](OC(C)=O)[C@@H]2[C@H]1OC(C)=O | > 100 µg | > 5 µg/mL | 
3 | CCCCCCCCCCCCCC(=O)O[C@@H]1[C@@H](C)[C@@]2(O)[C@@H](C=C(CO)C[C@]3(O)C(=O)C(C)=C[C@@H]23)[C@@H]2C(C)(C)[C@]12OC(C)=O [PHORBOL MYRISTATE ACETATE] | 0.0085 µg |  | 0.012 µg
4 | CC[C@]1(O)C[C@@H]2CN(CCc3c([nH]c4ccccc34)[C@@](C(=O)OC)(c3cc4c(cc3OC)N(C)[C@H]3[C@@](O)(C(=O)OC)[C@H](OC(C)=O)[C@]5(CC)C=CCN6CC[C@]43[C@@H]65)C2)C1 [VINBLASTINE] |  | 3.6 µg/mL (≈ 4.44 µM) | 
5 | C=C1[C@H](OC(=O)c2ccccc2)[C@@H](OC(C)=O)[C@@H](OC(C)=O)C(C)(C)/C=C/[C@H](C)C(=O)[C@@]2(OC(C)=O)C[C@H](C)[C@H](OC(C)=O)[C@@H]2[C@H]1OC(C)=O | > 100 µg |  | 
6 | C=C1[C@H](OC(=O)c2ccccc2)[C@@H](OC(C)=O)[C@@H](OC(C)=O)C(C)(C)/C=C/[C@H](C)C(=O)[C@@]2(OC(C)=O)C[C@@](C)(OC(C)=O)[C@H](OC(C)=O)[C@@H]2[C@H]1OC(C)=O | > 100 µg | > 5 µg/mL | 
7 | C=C1[C@H](OC(C)=O)[C@H]2[C@@H](OC(C)=O)[C@](C)(OC(=O)c3ccccc3)C[C@]2(OC(C)=O)C(=O)[C@@H](C)/C=C/C(C)(C)C(=O)[C@H](OC(C)=O)[C@H]1OC(C)=O | > 100 µg |  | 
8 | C=C1[C@H](OC(C)=O)[C@H]2[C@@H](OC(C)=O)[C@@H](C)C[C@]2(OC(C)=O)C(=O)[C@@H](C)/C=C/C(C)(C)C(=O)[C@H](OC(C)=O)[C@H]1OC(C)=O | > 100 µg |  | 
